Laboratory results published in publication PMC9988221 (Journal of Clinical Psychopharmacology, 2023).
pIC50: −log10 of the molar value. Where two headings read alike, the source gives them in different places.

Legend:
[1] = type: in vivo, human; details: once-daily BI 425809 25 mg; midazolam exposure
[2] = cited from earlier work
P-gp = P-gp (Homo sapiens, UniProt P08183); type: in vitro ADME
Method in brief: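 Bidirectional Caco-2 monolayer transport in HBSS with 15 mM HEPES, pH 7.4, after 30 min equilibration. [³H]digoxin (1 μM) went in the donor side, and test compound (1–100 μM) or zosuquidar (1 μM) on both sides. After 30 min preincubation, sampling ran to 90 min and was read by scintillation counting. Papp gave the B-to-A/A-to-B efflux ratio, and IC50 with slope factor came from nonlinear regression of efflux ratio against inhibitor concentration.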

CYP3A4/5 = details: human, human liver microsomes
Unbound plasma fraction = type: in vitro ADME; details: derived from other preclinical studies (data not shown)
CYP3A4 [3] = test: in vitro; details: human, Emax for induction of CYP3A4 activity, % of positive control effect
CYP3A4 [4] = test: Basic induction model; design: species or system human
CYP2C9 = CYP2C9 (Homo sapiens, UniProt P11712); test: Reversible CYP inhibition in human liver microsomes, diclofenac substrate
Sequence of CYP2C9 (P11712 whole entry): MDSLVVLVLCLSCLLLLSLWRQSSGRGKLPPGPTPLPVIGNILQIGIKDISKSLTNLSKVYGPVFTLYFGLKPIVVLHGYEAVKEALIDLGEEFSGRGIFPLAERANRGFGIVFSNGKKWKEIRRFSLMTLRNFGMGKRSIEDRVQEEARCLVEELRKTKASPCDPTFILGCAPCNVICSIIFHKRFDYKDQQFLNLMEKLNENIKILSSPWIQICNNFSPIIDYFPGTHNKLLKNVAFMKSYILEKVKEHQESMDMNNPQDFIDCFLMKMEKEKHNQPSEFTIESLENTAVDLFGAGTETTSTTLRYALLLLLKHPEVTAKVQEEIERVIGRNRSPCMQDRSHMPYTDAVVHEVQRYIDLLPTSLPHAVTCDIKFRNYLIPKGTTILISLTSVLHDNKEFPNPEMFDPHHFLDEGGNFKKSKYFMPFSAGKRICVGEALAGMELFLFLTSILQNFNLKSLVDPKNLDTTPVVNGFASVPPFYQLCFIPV

CYP2C8 = target: T1, CYP2C8 (Homo sapiens, UniProt P10632); test: Reversible CYP inhibition in human liver microsomes, amodiaquine substrate
T1 sequence (P10632 1-490): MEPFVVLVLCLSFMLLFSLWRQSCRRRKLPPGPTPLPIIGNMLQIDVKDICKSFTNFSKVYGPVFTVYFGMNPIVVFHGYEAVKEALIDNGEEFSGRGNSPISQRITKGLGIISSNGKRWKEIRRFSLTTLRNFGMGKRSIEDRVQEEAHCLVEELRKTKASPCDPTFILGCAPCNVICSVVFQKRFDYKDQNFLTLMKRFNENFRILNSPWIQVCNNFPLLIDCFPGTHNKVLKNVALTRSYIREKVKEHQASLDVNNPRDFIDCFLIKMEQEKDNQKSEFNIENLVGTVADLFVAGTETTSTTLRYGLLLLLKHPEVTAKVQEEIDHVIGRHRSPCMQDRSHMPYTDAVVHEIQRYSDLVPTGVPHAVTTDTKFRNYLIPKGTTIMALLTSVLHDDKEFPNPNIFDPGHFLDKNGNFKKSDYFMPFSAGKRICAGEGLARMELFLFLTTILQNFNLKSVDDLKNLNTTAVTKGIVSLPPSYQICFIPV

human hepatocytes = test: Cell viability of hepatocytes in the induction assay; type: cell-based; details: hepatocytes from any donor; BI 425809 up to 30 μM
CYP3A4 mRNA = type: in vitro ADME, human; details: for Emax for induction of CYP3A4 mRNA levels: 10 to 30 μM BI 425809
CYP2C19 = CYP2C19 (Homo sapiens, UniProt P33261); test: Reversible CYP inhibition in human liver microsomes, S-mephenytoin substrate
Sequence of CYP2C19 (P33261 whole entry): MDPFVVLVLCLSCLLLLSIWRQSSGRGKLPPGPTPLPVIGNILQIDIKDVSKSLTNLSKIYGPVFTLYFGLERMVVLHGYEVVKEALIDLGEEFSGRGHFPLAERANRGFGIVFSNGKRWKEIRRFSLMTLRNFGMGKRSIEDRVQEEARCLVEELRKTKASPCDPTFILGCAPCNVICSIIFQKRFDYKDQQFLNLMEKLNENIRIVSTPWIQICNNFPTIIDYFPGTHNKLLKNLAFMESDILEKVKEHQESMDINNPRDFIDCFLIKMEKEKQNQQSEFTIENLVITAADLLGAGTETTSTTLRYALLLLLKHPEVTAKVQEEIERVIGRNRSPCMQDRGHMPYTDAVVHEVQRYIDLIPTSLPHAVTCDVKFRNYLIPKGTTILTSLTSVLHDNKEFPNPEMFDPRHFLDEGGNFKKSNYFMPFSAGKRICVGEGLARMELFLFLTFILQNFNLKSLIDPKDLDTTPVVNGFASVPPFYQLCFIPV

CYP3A4 [5] = details: for Emax for induction of CYP3A4 activity: BI 425809 10 to 30 μM, 48 hours
CYP2D6 = CYP2D6 (Homo sapiens, UniProt P10635); test: Reversible CYP inhibition in human liver microsomes, dextromethorphan substrate
Sequence of CYP2D6 (P10635 whole entry): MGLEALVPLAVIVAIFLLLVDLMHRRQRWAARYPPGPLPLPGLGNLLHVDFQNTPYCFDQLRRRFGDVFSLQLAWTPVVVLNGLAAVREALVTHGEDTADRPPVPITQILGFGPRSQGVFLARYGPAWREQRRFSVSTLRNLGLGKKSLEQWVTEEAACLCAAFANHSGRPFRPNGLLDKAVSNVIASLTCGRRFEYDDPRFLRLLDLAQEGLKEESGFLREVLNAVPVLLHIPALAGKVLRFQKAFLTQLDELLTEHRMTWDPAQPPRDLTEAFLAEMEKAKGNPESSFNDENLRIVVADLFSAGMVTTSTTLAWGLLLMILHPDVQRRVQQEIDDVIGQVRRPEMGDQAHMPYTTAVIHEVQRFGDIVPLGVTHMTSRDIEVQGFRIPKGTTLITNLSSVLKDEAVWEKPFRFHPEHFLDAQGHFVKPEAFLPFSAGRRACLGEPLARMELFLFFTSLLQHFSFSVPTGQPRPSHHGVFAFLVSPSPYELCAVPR

[6] = Attainment of BI 425809 steady state; type: in vivo, human
CYP1A2 = target: T2, CYP1A2 (Homo sapiens, UniProt P05177); test: Reversible CYP inhibition in human liver microsomes, phenacetin substrate
T2 sequence (P05177 1-516): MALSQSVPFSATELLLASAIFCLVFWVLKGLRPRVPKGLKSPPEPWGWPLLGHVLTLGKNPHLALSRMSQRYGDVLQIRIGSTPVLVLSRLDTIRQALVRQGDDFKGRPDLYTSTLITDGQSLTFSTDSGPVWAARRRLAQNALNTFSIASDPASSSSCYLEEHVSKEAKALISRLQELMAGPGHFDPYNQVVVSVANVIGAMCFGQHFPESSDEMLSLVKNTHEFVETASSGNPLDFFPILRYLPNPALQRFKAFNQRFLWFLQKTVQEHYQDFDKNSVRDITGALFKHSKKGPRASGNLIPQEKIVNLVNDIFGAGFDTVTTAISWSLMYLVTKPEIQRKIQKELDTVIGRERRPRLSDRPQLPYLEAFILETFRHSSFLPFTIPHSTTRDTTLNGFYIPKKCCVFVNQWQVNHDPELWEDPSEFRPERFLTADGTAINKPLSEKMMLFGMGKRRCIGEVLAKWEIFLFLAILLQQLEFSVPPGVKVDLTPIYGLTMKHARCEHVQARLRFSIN

Safety and tolerability = type: in vivo, human; details: this study, healthy male participants
Method in brief: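 Phase I open-label, single-sequence crossover in healthy men. No specific safety endpoints were set. Counts of participants with treatment-emergent AEs (drug-related, serious, special interest, other significant), including clinically relevant physical and neurological examination findings, were analysed in the treated set. End-of-trial visit was 11–16 days after the last test compound dose.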

CYP2B6 = target: T3, CYP2B6 (Homo sapiens, UniProt P20813); test: Reversible CYP inhibition in human liver microsomes, bupropion substrate
T3 sequence (P20813 1-491): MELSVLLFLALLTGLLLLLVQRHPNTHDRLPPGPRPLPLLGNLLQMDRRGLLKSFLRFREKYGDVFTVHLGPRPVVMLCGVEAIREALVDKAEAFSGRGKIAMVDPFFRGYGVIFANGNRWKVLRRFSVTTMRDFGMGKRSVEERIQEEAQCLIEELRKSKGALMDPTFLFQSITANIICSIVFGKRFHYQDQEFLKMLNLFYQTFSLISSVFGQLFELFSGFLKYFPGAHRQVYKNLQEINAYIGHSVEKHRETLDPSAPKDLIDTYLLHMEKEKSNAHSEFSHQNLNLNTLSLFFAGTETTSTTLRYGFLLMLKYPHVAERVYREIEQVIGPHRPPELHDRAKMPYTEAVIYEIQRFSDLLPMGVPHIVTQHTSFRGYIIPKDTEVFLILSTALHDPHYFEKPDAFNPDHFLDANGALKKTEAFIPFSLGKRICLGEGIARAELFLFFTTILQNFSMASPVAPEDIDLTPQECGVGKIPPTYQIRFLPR

Sequence of P-gp (P08183 whole entry): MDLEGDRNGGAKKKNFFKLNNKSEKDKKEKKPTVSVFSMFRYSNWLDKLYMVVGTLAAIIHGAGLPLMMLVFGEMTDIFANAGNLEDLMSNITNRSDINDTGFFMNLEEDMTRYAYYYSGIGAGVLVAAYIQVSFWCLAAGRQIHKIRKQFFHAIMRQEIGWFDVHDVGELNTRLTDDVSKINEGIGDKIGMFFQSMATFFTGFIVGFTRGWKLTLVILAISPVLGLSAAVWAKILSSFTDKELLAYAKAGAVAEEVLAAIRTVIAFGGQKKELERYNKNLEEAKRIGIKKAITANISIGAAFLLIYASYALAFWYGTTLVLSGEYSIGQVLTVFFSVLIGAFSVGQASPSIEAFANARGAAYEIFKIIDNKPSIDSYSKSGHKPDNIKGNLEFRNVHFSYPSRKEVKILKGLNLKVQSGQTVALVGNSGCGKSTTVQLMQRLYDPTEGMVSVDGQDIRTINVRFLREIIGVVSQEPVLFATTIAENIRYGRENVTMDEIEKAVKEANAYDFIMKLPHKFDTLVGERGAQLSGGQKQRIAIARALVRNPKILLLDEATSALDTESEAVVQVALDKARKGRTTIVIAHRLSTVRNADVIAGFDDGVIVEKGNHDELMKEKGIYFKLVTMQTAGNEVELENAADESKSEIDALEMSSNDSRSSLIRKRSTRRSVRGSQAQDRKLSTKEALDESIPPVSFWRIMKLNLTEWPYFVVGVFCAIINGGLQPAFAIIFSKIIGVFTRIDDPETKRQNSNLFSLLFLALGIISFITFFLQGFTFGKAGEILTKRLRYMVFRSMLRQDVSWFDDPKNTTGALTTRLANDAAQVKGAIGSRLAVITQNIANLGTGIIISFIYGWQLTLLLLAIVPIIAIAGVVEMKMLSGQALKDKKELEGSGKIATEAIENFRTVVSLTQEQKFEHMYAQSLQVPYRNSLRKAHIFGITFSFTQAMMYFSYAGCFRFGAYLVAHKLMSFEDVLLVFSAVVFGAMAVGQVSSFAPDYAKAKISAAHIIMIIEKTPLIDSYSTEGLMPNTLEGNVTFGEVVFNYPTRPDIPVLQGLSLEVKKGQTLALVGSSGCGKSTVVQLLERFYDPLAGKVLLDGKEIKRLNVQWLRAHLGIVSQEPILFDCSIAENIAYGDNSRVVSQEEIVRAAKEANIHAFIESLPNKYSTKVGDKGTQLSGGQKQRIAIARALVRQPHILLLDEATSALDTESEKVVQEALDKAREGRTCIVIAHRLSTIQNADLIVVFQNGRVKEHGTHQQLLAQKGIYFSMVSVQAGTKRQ

## C[C@@H](Oc1ccc(S(C)(=O)=O)cc1C(=O)N1C[C@@H]2C[C@]2(c2cc(C(F)(F)F)on2)C1)C(F)(F)F [BI 425809]
[1]
  CYP3A4 induction in vivo (in words): mild inducer of CYP3A4 in vivo
[2]; doses of 10 mg and 25 mg, healthy volunteers
  increase of cerebrospinal fluid glycine levels, average: 50%
[2]; once-daily oral administration up to 75 mg, Phase I studies
  tolerability: generally well tolerated
[2]; previous study
  steady state reached after: 6 days
P-gp
  pIC50: 4.85
P-gp; Caco-2 cell monolayer, zosuquidar 1 μM, BI 425809 1-100 μM
  effect on P-gp-mediated transcellular transport of digoxin (in words): concentration-dependent inhibition
P-gp; I2 = dose[mol]/250 mL
  I2/IC50 ratio: approximately 13
CYP3A4/5
  pIC50: < 4.00
Unbound plasma fraction
  unbound plasma fraction: 0.196
CYP3A4 [3]
  Emax: 37%
CYP3A4 [4]; basic model, 2020 FDA guidance, unbound plasma fraction 0.196
  R3 (change in hepatic metabolic clearance of a sensitive CYP3A4 substrate): 0.12
CYP3A4 [4]; input of the basic induction model
  Imax,u, maximum unbound plasma concentration: approximately 121 nM
CYP2C9
  pIC50: 4.26
CYP2C8
  pIC50: < 4.00
Human hepatocytes
  cell viability relative to vehicle control: No decrease in cell viability
CYP3A4 mRNA; hepatocytes donor 1
  Emax for induction of CYP3A4 mRNA levels: 14 fold
CYP3A4 mRNA; hepatocytes donor 2
  Emax for induction of CYP3A4 mRNA levels: 13 fold
CYP3A4 mRNA; hepatocytes donor 3
  Emax for induction of CYP3A4 mRNA levels: 37 fold
CYP3A4 mRNA; hepatocytes from donors 1, 2, and 3
  induction of CYP3A4 mRNA levels (in words): concentration-dependent induction
CYP3A4 mRNA; human, sandwich-cultured primary human hepatocytes
  EC50 at 48 h: 1.96 µM
CYP3A4 mRNA; mRNA levels of all three donors fitted to 3-parameter sigmoidal model
  Emax for induction of CYP3A4: 18.7 fold
CYP2C19
  pIC50: < 4.00
CYP3A4 [5]; hepatocytes donor 1
  Emax for induction of CYP3A4 activity: 10 fold
CYP3A4 [5]; hepatocytes donor 2
  Emax for induction of CYP3A4 activity: 3.4 fold
CYP3A4 [5]; hepatocytes donor 3
  Emax for induction of CYP3A4 activity: 6.6 fold
CYP3A4 [5]; human hepatocytes
  induction of CYP3A4 activity (in words): Concentration-dependent induction
CYP2D6
  pIC50: < 4.00
[6]; BI 425809 25 mg once daily, Cpre on days 8, 9, 10
  steady state reached by: ≤ 8 days
[6]; pairwise comparisons of days 8, 9, and 10 in period 2
  adjusted gMean ratios of Cpre of the compared sampling time points: ~100%
CYP1A2
  pIC50: < 4.00
Safety and tolerability
  tolerability: well tolerated
CYP2B6
  pIC50: < 4.00
